From ChEMBL document CHEMBL1949620, “Cyclolinopeptide derivatives modify methotrexate-induced suppression of the humoral immune response in mice” (Eur J Med Chem, 2011)
Active and inactive are the calls of the source. No cut-off for these calls is given here. Peptide text beside a SMILES is read from it.

Legend:
Type in all cases: functional, cell-based
[1] = system: Splenocyte; assay: Immunoregulatory activity against methotrexate-induced decrease of humoral immune response in SRBC primed BALB/c mouse splenocytes assessed as increase of antibody forming cells at 10 ug/ml after 4 days
Outline: (§1)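 Female BALB/c mice, 12 weeks old, primed i.p. with 0.2 ml of 1% SRBC. Splenocytes taken 4 days later and cultured at 5×10⁶/ml in RPMI 1640 with 10% FCS, glutamine, pyruvate, 2-mercaptoethanol and antibiotics, plus 0.05 ml of 0.005% SRBC. Peptides (in Cremophor/ethanol, diluted in RPMI) added at culture start; MTX (0.25, 0.5 or 1.0 mM) added at 24 h. After 4 days, AFC counted by agar-gel local haemolysis; Student's t-test.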

[2] = system: Splenocyte; assay: Immunoregulatory activity against methotrexate-induced decrease of humoral immune response in SRBC primed BALB/c mouse splenocytes assessed as increase of antibody forming cells at 1 ug/ml after 4 days; outline: as §1
[3] = system: Splenocyte; assay: Immunostimulatory activity in SRBC primed BALB/c mouse splenocytes assessed as humoral immune response by measuring inhibition of antibody forming cells at 10 ug/ml after 4 days
Outline: (§2)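 Splenocytes from female BALB/c mice (12 weeks old) primed i.p. with 0.2 ml of 1% SRBC and harvested after 4 days. Cells cultured at 5×10⁶/ml in RPMI 1640 with 10% FCS and supplements, with 0.05 ml of 0.005% SRBC antigen. Peptide (Cremophor/ethanol stock diluted in RPMI) added at initiation, no MTX. Antibody-forming cells counted by local haemolysis in agar after 4 days; Student's t-test.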

[4] = system: Splenocyte; assay: Immunostimulatory activity in SRBC primed BALB/c mouse splenocytes assessed as humoral immune response by measuring increase of antibody forming cells at 0.25 to 1 mM after 4 days; details: 1 to 10 ug/ml, in the assay text read “at 1 to 10 ug/ml” for “at 0.25 to 1 mM”; outline: as §1
[5] = system: Splenocyte; assay: Immunoregulatory activity against methotrexate-induced decrease of humoral immune response in SRBC primed BALB/c mouse splenocytes assessed as increase of antibody forming cells at […] after 4 days; outline: as §1
[6] = system: Splenocyte; assay: Immunoregulatory activity against methotrexate-induced decrease of humoral immune response in SRBC primed BALB/c mouse splenocytes assessed as increase of antibody forming cells at 0.1 ug/ml after 4 days; outline: as §1
[7] = system: Splenocyte; assay: Immunostimulatory activity in SRBC primed BALB/c mouse splenocytes assessed as humoral immune response by measuring increase of antibody forming cells after 4 days; outline: as §2
[8] = system: Splenocyte; assay: Immunostimulatory activity in SRBC primed BALB/c mouse splenocytes assessed as humoral immune response by measuring increase of antibody forming cells at 1 ug/ml after 4 days; outline: as §2

Row | Compound | increase of antibody forming cells [1] | inhibition [2] | inhibition [3] | Activity [4] | also measured
1 | CC[C@H](C)[C@@H]1NC(=O)[C@H](CC(C)C)NC(=O)[C@@H](Cc2ccccc2)N2CCN(C(=O)[C@@H]3CCCN3C(=O)[C@@H]3CCCN3C(=O)[C@H](C(C)C)NC(=O)[C@H](CC(C)C)NC(=O)[C@H]([C@@H](C)CC)NC1=O)[C@H](Cc1ccccc1)C2=O | Active | Active | – | – | –
2 | CC[C@H](C)[C@@H]1NC(=O)[C@H](CC(C)C)NC(=O)[C@H](Cc2ccccc2)N2CCN(C(=O)[C@@H]3CCCN3C(=O)[C@@H]3CCCN3C(=O)[C@H](C(C)C)NC(=O)[C@H](CC(C)C)NC(=O)[C@H]([C@@H](C)CC)NC1=O)[C@@H](Cc1ccccc1)C2=O | Active | – | Active | – | –
3 | CC[C@H](C)[C@H](NC(=O)[C@@H](NC(=O)[C@H](CC(C)C)NC(=O)[C@@H](Cc1ccccc1)N1CCN(C(=O)[C@@H]2CCCN2C(=O)[C@@H]2CCCN2C(=O)[C@@H](NC(=O)[C@@H](N)CC(C)C)C(C)C)[C@H](Cc2ccccc2)C1=O)[C@@H](C)CC)C(=O)O | Active | – | – | Active | –
4 | CC[C@H](C)[C@H](NC(=O)[C@@H](NC(=O)[C@H](CC(C)C)NC(=O)[C@H](Cc1ccccc1)N1CCN(C(=O)[C@@H]2CCCN2C(=O)[C@@H]2CCCN2C(=O)[C@@H](NC(=O)[C@@H](N)CC(C)C)C(C)C)[C@@H](Cc2ccccc2)C1=O)[C@@H](C)CC)C(=O)O | – | – | – | inactive | inhibition [5]: Active
5 | CC[C@H](C)[C@@H]1NC(=O)[C@H](CC(C)C)NC(=O)[C@H](Cc2ccccc2)NC(=O)[C@H](Cc2ccccc2)NC(=O)[C@@H]2CCCN2C(=O)[C@@H]2CCCN2C(=O)[C@H](C(C)C)NC(=O)[C@H](CC(C)C)NC(=O)[C@H]([C@@H](C)CC)NC1=O (cyclo(FFLIILVPP)) | Active | Active | Active | – | inhibition [6]: Active; Activity [7]: Dose-dependent effect; Activity [8]: inactive
6 | H-LVPPFFLII-OH | Active | – | – | inactive | –
